Assay results reported in the EternaBench riboswitch data.

System: MS2 coat protein
Assay: apparent Kd, MS2 coat protein; higher = weaker binding; RNA-MaP array; FMN 200 µM where present
Outline: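 In 100 mM Tris-HCl pH 7.5, 80 mM KCl, 4 mM MgCl2, BSA, DTT, yeast tRNA and Tween-20, SNAP-549-labelled MS2 coat protein was titrated from 0.7 or 1.5 nM, doubling to 3 µM, over designs transcribed by stalled E. coli RNA polymerase on Illumina sequencing-chip clusters. This was done first without ligand, then with ligand held constant. After green signal was normalised to red-channel RNA signal and control-cluster median Fmax, the apparent Kd was taken as the median of filtered per-cluster binding-curve fits.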

[1] = designed as: OFF switch for flavin mononucleotide, no ligand
[2] = ligand present: flavin mononucleotide, designed as: OFF switch for flavin mononucleotide
[3] = designed as: ON switch for flavin mononucleotide, no ligand
[4] = ligand present: flavin mononucleotide, designed as: ON switch for flavin mononucleotide

| Sequence | apparent Kd [1] [nM] | apparent Kd [2] [nM] | apparent Kd [3] [nM] | apparent Kd [4] [nM] |
| --- | --- | --- | --- | --- |
| ACUAGGCGAGGAUAUACAUGCUUAACACAGCGAAAGCUGUGACAUGAGGAUCACCCAUGUAGAAGGCGCAAAUA | 54.1 | 365 |  |  |
| CAGCGAUAGCUGAACAAUCUAUCUGAGGAUAUUCAUAUAAACAUGAGGAUCACCCAUGUAAAUUGGGAGAAGGCAGAUAGAUUG |  |  | 18 | 5.06 |
| CCCUAGAUCCGAGGAUAUACAAUCCGGAAACGGUACAUGAGGAUCACCCAUGUAGAAGGCGGAUCUACAGGUACUAAAGUACCC | 7.3 | 9.22 |  |  |
| AAAAAGGCAGGAUAUACAAAAAAAAAAAAAAAAAAGGAGGGACAUGAGGAUCACCCAUGUAGAAGGGCCAAAAA | 66.5 | 134 |  |  |
| AAUUUAAUACAUGAGGAUCACCCAUGUAAUACUAGUAAGAUCUAGGAUAUCAGCUCGAUUAGAGCUGAGAAGGAGAUCACAUGU |  |  | 92.9 | 27.9 |
| UUUUUAAAUAUAGGAUAUGGAAACAUGAGGAUCACCCAUGUAUGAUAAGAUAAAUUAUGAUAUAGCCAGAAGGAUAUUAUUUUU |  |  | 32.1 | 29.7 |
| GGGUCAUAUGUUAGGAUAUUGGAGGCAAGUGCCGUUAAGAAGGAACAUGAGGAUCACCCAUGUCUAACUGACUU | 34.5 | 66 |  |  |
| GCUCGCGUCGGUUCGCUGGCCUGAGAGGAUAUCCACUGGCAUGUCGACAUGAGGAUCACCCAUGUGGAGAAGGCUCAGGAUAAA | 311 | 552 |  |  |
| GUGAGGUCAGGAUAUGCAUGGCGGGACUUGCGUCGUGGCGUGGAGAAGGGACAUGAGGAUCACCCAUGUGGAGC | 55.6 | 59.1 |  |  |
| GAAGACAUAGUUCAGGAUAUAGGAAUAGUCACAUGAGGAUCACCCAUGUGCAUUUAUAUGCGCACUUAGAAGGGAGGUAGUUAUC |  |  | 36.3 | 41 |
| UAUAACAUGAGGAUCACCCAUGUGGUCGUCGUGGCCCUGUGACAGGAUAUCGGAGUUGGAGCAUACGAGAAGGGUUACGCGGCC | 10.5 | 12.4 |  |  |
| GGACAUGUACAGAAGGGCAAUUUAUUUAUUGAUUAUUUAGUUCUGUUUUGCAGGAUAUGUAAAACAUGAGGAUCACCCAUGUCC |  |  | 188 | 105 |
| GUGGUGCUAAAGAAGCACAUGAGGAUCACCCAUGUGCCGACACAGGAUAUCGACCGCGUUGGCGUCGAGAAGGGUGAGCCUACU |  |  | 63.4 | 34.4 |
| UUUUGGCAUGUAGGAUAUGGGUCCGAUUAGGAUUUAGAAGGACAUGAGGAUCACCCAUGUGCAUUUAAUUGGUCUUUUUUUUUU | 102 | 133 |  |  |
| AAAAAGUCAGGAUAUAGAAAAGGUCACGAAAGUGACAAAGGCUAGAAGGGACAUGAGGAUCACCCAUGUAAAAA | 31.9 | 31.1 |  |  |
| AGUCGGAGCAGAGGAUAUUACAUGAGGAUCACCCAUGUAGGUACCAAUAGCUGGAAACAGCAAUGUAAGAAGGCUGCUCCGACA | 259 | 281 |  |  |
| UGUCGGAGCAGAGGAUAUUACAUGAGGAUCACCCAUGUAUGAACCAAUAGCUGGAAACAGCAAUGUAAGAAGGCUGCGCCGACA | 12.5 | 153 |  |  |
| GUGCAGAUGUAAGGAUAUCGACUGGAAUACAGUCGAGAAGGUACAUGAGGAUCACCCAUGUAAAUGAAAGAUAAUAAACUGCAC | 15.3 | 26.1 |  |  |
| UCCUGAUUGAGAGUUAGGAGUGGUAGAAGGCGACCGGUGCCAGAUGACAUGAGGAUCACCCAUGUCGAGGAUAUACCACAGAAU | 8.04 | 15.4 |  |  |
| AAUAUGUUGCAGAAGGUUAUUUUUAUAACGAUCCAUUUGACAUGAGGAUCACCCAUGUAAUUGAUGAAGGAUAUGCAAUAUAUU | 6.42 | 7.18 |  |  |
| CCUAGAGAAGGAUAUACAUGAGGAUCACCCAUGUUCCGGCGCACAAUUAUGCGCCAAUGUAGAAGGUCUGGGCA | 23.6 | 26.6 |  |  |
| UAGAAAGAUUAAUAUGAUUACAUGAGGAUCACCCAUGUAUAUAAGGAUAUCGACGUCAAUGACGUCGAGAAGGUAUAUACAUAA | 66.3 | 198 |  |  |
| AGUCUGAGAGGAUAUACAUGAAAAAAAAAAGUUAGAUCCCUACAUGAGGAUCACCCAUGUAGAAGGCUCUGACA | 19.2 | 16.7 |  |  |
| GUCAGCUCGUGAGGAUAUACAUGUGCUGGAGACAGCACUAUUAUGUUCACAUGAGGAUCACCCAUGUAGAAGGCACGAGCUGAU | 16.8 | 20.9 |  |  |
